Assay results from different studies.

| Compound | test system | conditions | measurement | result |
| --- | --- | --- | --- | --- |
| COc1ccc([C@@H](O)c2cc(-c3ncnc4cc(N5CCOCC5)ccc34)c(F)cc2Cl)nn1 | human, plasma | oral, 200 mg, single dose, patients | Tmax | 2.02 h |
| Cn1cc(Nc2nc(N)nc(-c3cccc(-n4ccc5cc(C6CC6)cc(F)c5c4=O)c3CO)n2)cn1 | human, plasma | oral, 300 mg, single dose, fasted, suspension | Tmax | 2.52 h |
| CN1CC[C@@H](c2c(O)cc(O)c3c(=O)cc(-c4ccc(C(F)(F)F)cc4Cl)oc23)[C@@H]1CO | human, plasma | oral, 100 mg, patients | Tmax | 3.9 h |
| COc1ccc([C@@H]2Sc3ccccc3N(CCN(C)C)C(=O)[C@@H]2OC(C)=O)cc1 | Sprague-Dawley rat, hepatocytes | 2 µM, 4 h, pH 7.4 | fraction unbound | 0.89 |
| C[C@H]1[C@@H](O)O[C@@H]2O[C@@]3(C)CC[C@H]4[C@H](C)CC[C@@H]1[C@@]24OO3 | Sprague-Dawley rat, plasma | oral, 10 mg/kg | MRT(0-t) | 2.93 h |
| N#C[C@@]12C[C@@H]1[C@@H](n1cnc3c(N[C@@H](C4CCC4)C4CC4)nc(I)nc31)[C@H](O)[C@@H]2O | male Wistar rat, plasma | oral, 1 mg/kg | MRT(0-t) | 1.59 h |
| CC(C)NCC(O)COc1cccc2ccccc12 (stereo not shown) | Sprague-Dawley rat, hepatocytes | 2 µM, 4 h, pH 7.4 | fraction unbound | 0.88 |
| O=C1c2ccncc2C(=O)c2c1[nH]c1ccccc21 | rat, plasma | intravenous, 1 mg/kg, single dose | MRT | 2.4 h |
| O=C1CC[C@H](N2Cc3cc(N4CCN(CC5CCN(c6ccc([C@@H]7c8ccc(O)cc8CC[C@@H]7c7ccccc7)cc6)CC5)CC4)ccc3C2=O)C(=O)N1 | female Sprague-Dawley rat, plasma | oral, 20 mg/kg, fed | MRT(0-inf) | 12 h |
| NS(=O)(=O)OC[C@@H]1C[C@@H](n2ccc3c(N[C@H]4CCc5ccccc54)ncnc32)C[C@@H]1O | human, plasma | intravenous, 25 mg/m², patients | Tmax | 1.04 h |
